PfG6PD inh: PfG6PD enzyme inhibitors, primary screen, biochemical, fluorescence intensity, uHTS; hit rate 0.78% among 350,000; AID 504690, 2011; inhibition, % at 20 µM; glucose-6-phosphate dehydrogenase-6-phosphogluconolactonase (Plasmodium falciparum 3D7); PfGluPho enzyme, NADPH resazurin-diaphorase fluorescence;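 active means inhibition reaching at least a set limit at 20 µM in the primary screen, cut at about 59% in these data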
CXCR6 block: CXCR6 receptor inhibitors, primary screen, cell-based, beta-arrestin, luminescence, CHO-K1 PathHunter, 1536-well | inhibition, % at 20 µM | hit rate 0.36% among 360,000 | AID 602244, 2012; in the data active means inhibition above about 34%, passing the limit was not always enough;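 further: antagonist mode with CXCL16 agonist at 10 nM final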
Target sequence (O00574 whole entry, looked up): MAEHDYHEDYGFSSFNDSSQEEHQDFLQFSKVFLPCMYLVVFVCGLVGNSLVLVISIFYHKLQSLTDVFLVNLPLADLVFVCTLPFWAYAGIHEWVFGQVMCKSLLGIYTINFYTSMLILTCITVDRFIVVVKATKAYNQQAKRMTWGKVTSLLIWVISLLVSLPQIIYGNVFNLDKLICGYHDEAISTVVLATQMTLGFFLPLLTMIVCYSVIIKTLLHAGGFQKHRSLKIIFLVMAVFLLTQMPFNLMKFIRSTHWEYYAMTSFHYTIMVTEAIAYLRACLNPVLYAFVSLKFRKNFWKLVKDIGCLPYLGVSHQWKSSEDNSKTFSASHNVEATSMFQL
CCR6 antag: CCR6 receptor antagonists, primary screen, cell-based, CHO-K1, luminescence, beta-arrestin, uHTS; CHO-K1 CCR6 PathHunter beta-arrestin, CCL20-stimulated; inhibition, % at 20 µM; hit rate 0.49% among 340,000; AID 493098, 2011;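 active means compounds whose inhibition of the agonist-driven luminescence signal at 20 µM reaches about 50%, limit read from the data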;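 further: cells stimulated with CCL20 at 14 nM final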
Target sequence (P51684 whole entry, looked up): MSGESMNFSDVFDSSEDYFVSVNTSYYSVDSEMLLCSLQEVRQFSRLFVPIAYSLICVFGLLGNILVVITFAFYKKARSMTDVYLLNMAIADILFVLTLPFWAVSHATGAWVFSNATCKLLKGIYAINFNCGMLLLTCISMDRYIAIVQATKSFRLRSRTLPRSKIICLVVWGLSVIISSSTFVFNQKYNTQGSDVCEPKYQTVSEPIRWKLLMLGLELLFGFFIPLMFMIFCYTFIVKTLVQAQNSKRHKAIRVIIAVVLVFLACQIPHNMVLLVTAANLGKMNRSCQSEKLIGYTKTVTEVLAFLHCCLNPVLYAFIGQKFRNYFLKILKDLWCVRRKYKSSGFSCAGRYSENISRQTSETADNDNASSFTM
APJ agonist: agonists of human apelin receptor APJ, primary screen, CHO-K1 cells, PathHunter beta-arrestin, luminescence; activation, % at 20 µM; 0% DMSO wells, 100% apelin; AID 2520, 2010; P35414; hit rate 0.11% among 330,000;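 active means activation more than six SD over the plate average, tested at 20 µM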
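Assay system: CHO-K1 cells stably expressing ProLink-tagged human APJ and arrestin–beta-gal acceptor. Compound dosing: 20 µM single point, 1% DMSO. Times: 16-18 h seeding, 90 min dark compound exposure, 60 min detection. Detection: beta-gal luminescence. Evaluation: APJ–arrestin association signal. Controls: negative DMSO alone, positive Apelin-13 at 10 nM.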
APJ antagonist: antagonists of human apelin receptor APJ, primary screen, CHO-K1 cells, beta-arrestin complementation, luminescence. P35414. inhibition, % at 20 µM. hit rate 0.32% among 330,000. AID 2521, 2010;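 active means inhibition above about 40% at 20 µM, limit read from the data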;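 further: cells challenged with 10 nM apelin-13 agonist together with compound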
B2AR ag: beta2AR agonists driving receptor internalization, primary screen, cell-based, FAP fluorogen, flow cytometry; Am2.2-beta2AR cells; response, % (concentration not given with the values); hit rate 0.43% among 340,000; AID 504454, 2011;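 active means response above a set limit, near 3 SD of response in nonfluorescent compounds, cut at about 42% in these data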
Large screens that a line does not name were inactive. An excerpt weighted towards active compounds, which were near 1.7% of everything screened.

C#CCOCCOCCOCCNc1nc(N2CCN(C(=O)CCCCCCCCCCNC(=O)Cn3cc(C[C@@H](C)O)nn3)CC2)nc(N2CCN(C(=O)CCCCCCCCCCNC(=O)[C@H](CCCN=C(N)N)n3cc(C[C@@H](C)CC)nn3)CC2)n1	B2AR ag 57.0
Cc1c(C(=O)Nc2nccs2)sc2nc(-c3cccs3)cc(C(F)(F)F)c12	CCR6 antag 53.4
CCCCc1ccc(NC(=S)Nc2ccc(Nc3ccc(OC)cc3)cc2)cc1	B2AR ag 56.4
CC1=C(C)/C(=N\OS(=O)(=O)c2ccc(C)cc2)C=CC1=O	PfG6PD inh 107.6, CXCR6 block 54.6, CCR6 antag 76.3 (no result: APJ agonist, APJ antagonist)
CN(C)c1nc(N/N=C/c2ccccc2O)nc(Nc2ccc(F)cc2)n1	CXCR6 block 68.0, CCR6 antag 70.7
Cn1c2ccccc2c2cc([N+](=O)[O-])ccc21	none
N#CC(C#N)=C1C=CC=CN1/C(=C\c1ccco1)C(=O)c1ccc(Cl)cc1	CXCR6 block 102.9, CCR6 antag 116.9, B2AR ag 58.3 (no result: APJ agonist, APJ antagonist)
O=C(Nc1ccc(Br)cc1)c1cc([N+](=O)[O-])cc([N+](=O)[O-])c1	none
CCOC(=O)C1=C(C)NC(=S)NC1c1ccc(OCC(=O)N2CCCCCC2)cc1 (stereo unspecified)	none
CC1=C(C(=O)Nc2ccc(C(=O)N3CCN(c4cccc(Cl)c4)CC3)cc2)SCCO1	none
Cc1cccc(Cc2cnc(N3C(=N)SC(c4ccccc4)C3=O)s2)c1 (stereo unspecified)	none
COc1cc(/C=C(\C#N)c2ccccn2)ccc1OCC(=O)Nc1cccc(C(F)(F)F)c1	B2AR ag 76.2
CCCCc1ccc(NC(=O)CSC2=NN3CCCC(=O)N=C3S2)cc1	B2AR ag 71.5
Cc1cc(C)c(NC(=O)CNC(=O)COC(=O)Cc2ccccc2C)c(C)c1	none
Cc1ccc(NC2=C/C(=N/S(=O)(=O)c3cccs3)c3ccccc3C2=O)cc1	CCR6 antag 59.1, B2AR ag 43.3
O=C(O)c1cc(N=Nc2c(O)ccc3ccccc23)cc(C(=O)O)c1	CCR6 antag 57 (no result: APJ agonist, APJ antagonist)
CCOC(=O)/C=C/C(=O)Nc1cccc([N+](=O)[O-])c1	CXCR6 block 85 (no result: CCR6 antag)
CC(=O)N1CCN(c2ccc(NC(=O)c3ccc(F)cc3)cc2)CC1	none
CC(CCC(C)C(C)(C)C)[C@@H]1CC[C@H]2C3C[C@H](OS(O)(=S)=S)[C@H]4C[C@H](OS(O)(=S)=S)[C@@H](OS(O)(=S)=S)C[C@]4(C)[C@H]3CC[C@]12C (stereo partly specified) (tested in a mixture with another compound)	CCR6 antag 57
CCOc1ccc(/C=C(\C#N)C(=O)NC2CC2)c(OCC)c1	none
O=C1C=CC(=O)N1CCCCCCN1C(=O)C=CC1=O	PfG6PD inh 95.0, CCR6 antag 103.5 (no result: CXCR6 block, APJ agonist, APJ antagonist, B2AR ag)
O=c1ccc2cc3c([nH]c4ccc(Br)cc43)oc-2c1O	CXCR6 block 45.4 (no result: PfG6PD inh, CCR6 antag)
COc1cc(NS(C)(=O)=O)ccc1Nc1c2ccccc2nc2ccccc12	none
O=C(OCC(=O)N1CCc2ccccc21)c1ccccc1	none
CC(C)C[C@@H](CO)N(Cc1ccccc1)S(=O)(=O)N(Cc1ccccc1)[C@@H](CO)CC(C)C	none
CC(C)(C)c1ccc(OCC(=O)NNC(=S)NC(=O)c2ccco2)c(Br)c1	CCR6 antag 55.6
S=C(NNc1ccnc2cc(Cl)ccc12)Nc1ccc(Cl)cc1Cl	CCR6 antag 54
O=C(Cn1nc(-c2ccccc2)c2ccccc2c1=O)Nc1ccc(F)cc1	none
CCCCNC(=O)c1onc(CSc2ccccn2)c1C(=O)NCCCC	none
CCOC(=O)c1c(NC(=O)CSc2nnnn2-c2ccc(OC)cc2)sc(C)c1C	PfG6PD inh 90.1
COc1ccc(C)cc1S(=O)(=O)N(C)CC(=O)N1CCCCC1	none
CCNc1nc2c(c(=O)[nH]c(=O)n2C)n1CC(C)C	none
C#CCOCCOCCOCCNc1nc(N2CCN(C(=O)CCCCCCCCCCNC(=O)Cn3cc(CCCCCN)nn3)CC2)nc(N2CCN(C(=O)CCCCCCCCCCNC(=O)[C@@H](CCSC)n3cc(CCO)nn3)CC2)n1	B2AR ag 75
COc1cc(-n2nc(C)c3c2OC(N)=C(C#N)C3c2ccccc2)c(Cl)c(Br)c1O (stereo unspecified)	CCR6 antag 69.9
C=C1CC(Cn2cc(Br)c(=O)[nH]c2=O)(c2ccc(-c3ccccc3)cc2)OC1=O (stereo unspecified)	CXCR6 block 42.8, B2AR ag 50.8 (no result: CCR6 antag, APJ agonist, APJ antagonist)
CC(C)Oc1ccc(/C=C/C(=O)NCC2COc3ccccc3O2)cc1 (stereo unspecified)	B2AR ag 58
Cc1ccc(S(=O)(=O)CCC(=O)OCc2nnc(-c3ccccc3)o2)cc1	none
O=[N+]([O-])c1cc(Cl)cc(/C=N/n2cnnc2)c1O	CXCR6 block 31.5
CNc1ncnc(Sc2nc(N)nc3nc[nH]c23)c1[N+](=O)[O-]	none (no result: APJ agonist, APJ antagonist)
Nc1cccc2c1C(=O)N(C(=O)/C=C/c1cccc(Br)c1)C2=O	CXCR6 block 37.6, CCR6 antag 64.0 (no result: APJ agonist, APJ antagonist)
COc1ccc(CNC(=O)[C@H](Cc2ccccc2)NC(=O)CC[C@H]2O[C@@H](n3ccc(=O)[nH]c3=O)[C@H](O)[C@@H]2O)cc1	none (no result: PfG6PD inh, CCR6 antag, APJ agonist, APJ antagonist, B2AR ag)
COC(=O)C1=C(C)N(Cc2ccc(C)cc2)C(=O)/C1=C\c1cc(OC)c(OC)c(OC)c1	none
NC(=S)N/N=C/c1ccc(C23CC4CC(CC(C4)C2)C3)cc1	CCR6 antag 65.5 (no result: CXCR6 block, B2AR ag)
CC(C)(C)c1ccc(S(=O)(=O)/N=C2\C=C(NS(=O)(=O)c3ccccc3)C(=O)c3ccccc32)cc1	CCR6 antag 50.1
Cc1cc(-n2c(C)cc(C(=O)COc3cccnc3[N+](=O)[O-])c2C)no1	none
N#Cc1ccccc1OCC(=O)Nc1cc(S(=O)(=O)N2CCCCC2)ccc1N1CCOCC1	none (no result: APJ agonist, APJ antagonist)
CCOC(=O)/C(=C\c1ccc(Cl)cc1)c1nc2sc(C)c(C)c2c(=O)[nH]1	B2AR ag 50.6
CCCC1NC(=O)c2cc3ccccc3cc2-n2c1nc1cc(Cl)ccc1c2=O (stereo unspecified)	none (no result: CCR6 antag, APJ agonist, APJ antagonist, B2AR ag)
CC(=O)c1cccc(S(=O)(=O)N2CCC(C(=O)NC3CCCC3)CC2)c1	none
CCOc1ccccc1CN1CCCC(C(=O)Nc2cccc(-n3cccn3)c2)C1 (stereo unspecified)	none
O=S(=O)(c1cnc(Cl)c(Br)c1)N1CCc2ccccc21	B2AR ag 55.6
Cn1c(=O)c(Nc2ccc(O)cc2)c2c3c(cccc31)C(=O)c1ccccc1-2	CCR6 antag 53.9
CC(=O)N1N=C(c2cccc([N+](=O)[O-])c2)OC1c1ccccc1Cl (stereo unspecified)	CCR6 antag 50.2
C[C@@H](CO)NC(=O)c1[nH]cnc1C(=O)Nc1cccc(Cl)c1	none (no result: CCR6 antag, APJ agonist, APJ antagonist, B2AR ag)
O=C(O)c1ccc(S(=O)(=O)N2CCc3ccccc3C2)cc1	none
COc1cc2c(cc1OC)C(c1ccc(-c3ccc(Cl)cc3Cl)o1)=NCC2	none

Compound activity deposited in PubChem BioAssay by several laboratories.
